# pIC50: −log10 of the molar value.
# Assays:
# MCF7 = experiment: Anticancer activity against human MCF7 cells assessed as reduction in cell viability after 96 hrs by MTT assay; type: functional, cell-based; conditions: MCF7, 96 h
# Method in brief: (§1)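 Cancer lines grown in RPMI with 10% FBS and 1% penicillin/streptomycin, 37 C, humidified 5% CO2. Cells exposed to test agents or vehicle in RPMI/10% FBS for 96 h; viability read by MTT; IC50 as mean ± S.D., n = 6.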
# A549 = experiment: Anticancer activity against human A549 cells assessed as reduction in cell viability after 96 hrs by MTT assay; type: functional, cell-based; conditions: A549, 96 h; method in brief: as §1
# HT-29 = experiment: Anticancer activity against human HT-29 cells assessed as reduction in cell viability after 96 hrs by MTT assay; type: functional, cell-based; conditions: HT-29, 96 h; method in brief: as §1
# [1] = Cytotoxicity against human F180 cells assessed as reduction in cell viability after 96 hrs by MTT assay; type: cell-based; conditions: F180, 96 h
# Method in brief: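 F180 normal fibroblasts kept in MEM with 10% FBS and 1% penicillin/streptomycin at 37 C, humidified 5% CO2. Treated with test agents or vehicle in MEM/10% FBS for 96 h; viability by MTT; IC50 reported as mean ± S.D. (n = 6).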
# Sus scrofa = organism: Sus scrofa; experiment: Inhibition of porcine brain tubulin polymerization assessed as tubulin polymerization level by measuring arbitary units at 3 uM by fluorescence analysis
SMILES,pIC50 (MCF7),pIC50 (A549),pIC50 (HT-29),Activity (Sus scrofa) [a.u.],pIC50 [1]
CSC(=S)N/N=C1\CC2(CCCCC2)Oc2c1ccc1ccccc21,5.29,5.40,5.38,,< 4.40
O=C(N/N=C1\CC2(CCCCC2)Oc2c1ccc1ccccc21)Nc1ccc(Cl)cc1,4.83,5.02,5.13,,
S=C(N/N=C1\CC2(CCCCC2)Oc2c1ccc1ccccc21)N1CCCCC1,4.87,4.94,5.17,,
S=C(N/N=C1\CC2(CCCCC2)Oc2c1ccc1ccccc21)N1CCOCC1,4.92,5.00,5.03,,
O=C1c2ccccc2C(=O)N1/N=C1\CC2(CCCCC2)Oc2c1ccc1ccccc21,4.92,4.91,5.08,,
S=C(N/N=C1\CC2(CCCCC2)Oc2c1ccc1ccccc21)N1CCNCC1,4.85,4.92,5.08,,
CC[C@]1(O)C[C@H]2CN(CCc3c([nH]c4ccccc34)[C@@](C(=O)OC)(c3cc4c(cc3OC)N(C=O)[C@H]3[C@@](O)(C(=O)OC)[C@H](OC(C)=O)[C@]5(CC)C=CCN6CC[C@]43[C@@H]65)C2)C1,,,,747,
CN1CCN(C(=S)N/N=C2\CC3(CCCCC3)Oc3c2ccc2ccccc32)CC1,4.93,4.98,5.09,,
C#Cc1cccc(Nc2ncnc3cc(OCCOC)c(OCCOC)cc23)c1 [ERLOTINIB],< 4.70,4.76,< 4.70,,
O=C1CC2(CCCCC2)Oc2c1ccc1ccccc21,4.97,4.98,5.21,,
S=C(N/N=C1\CC2(CCCCC2)Oc2c1ccc1ccccc21)NC1CCCCC1,4.82,5.04,5.13,,

# Continued, in another order:
pIC50 (MCF7),pIC50 (A549),pIC50 (HT-29),Activity (Sus scrofa) [a.u.],SMILES,pIC50 [1]
5.01,4.89,5.00,,N/N=C1\CC2(CCCCC2)Oc2c1ccc1ccccc21,
,,,4820,CC(=O)O[C@@]12CO[C@@H]1C[C@H](O)[C@@]1(C)C(=O)[C@H](O)C3=C(C)[C@@H](OC(=O)[C@H](O)[C@@H](NC(=O)OC(C)(C)C)c4ccccc4)C[C@@](O)([C@@H](OC(=O)c4ccccc4)[C@H]21)C3(C)C,
5.04,5.08,5.15,,Cc1ccc(NC(=O)N/N=C2\CC3(CCCCC3)Oc3c2ccc2ccccc32)cc1,
5.29,4.95,5.12,,O=C1Nc2ccccc2/C1=N/N=C1\CC2(CCCCC2)Oc2c1ccc1ccccc21,< 4.40
4.92,5.09,5.32,,O=C(N/N=C1\CC2(CCCCC2)Oc2c1ccc1ccccc21)Nc1ccccc1,
5.44,5.21,5.40,,CNC(=O)c1cc(Oc2ccc(NC(=O)Nc3ccc(Cl)c(C(F)(F)F)c3)cc2)ccn1 [SORAFENIB],< 4.40

# — ChEMBL document CHEMBL4229351, “Design, synthesis and anticancer evaluation of novel spirobenzo[h]chromene and spirochromane derivatives with dual EGFR and B-RAF inhibitory activities” (Eur J Med Chem, 2018)
